Experimental data published in ChEMBL document CHEMBL1122726, “Analogues of platelet activating factor (PAF). 1. Some modifications of the alkoxy chain” (J Med Chem, 1984).

Tests used:
[1] = Ratio = (MABP / platelet EC50 ) x 10 E -8; type: functional
Method in brief: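 Intravenous dose lowering MABP by 50 mmHg in spontaneously hypertensive rats, divided by the EC50 for aggregation of rabbit platelet-rich plasma, then multiplied by 10^-8.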

[2] = species on record: Oryctolagus cuniculus; test: Tested for the molar concentration required to cause 50% of maximum aggregation
[3] = species on record: Oryctolagus cuniculus; test: Tested for maximum aggregation units at specified molar concentration; type: functional
Method in brief: (§1)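 Platelet-rich plasma from citrated cardiac-puncture blood of unanesthetized male New Zealand white rabbits, low-speed spin. Count adjusted with platelet-poor plasma, within 350000-600000/µL. 450 µL PRP plus 50 µL compound stock solution. EC50 taken as the concentration giving 50% of that compound's own maximum aggregation, from the mean dose-response curve of experiments with two to six replicates per dose. Maximum aggregation given in aggregation units at the stated molar concentration.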

[4] = test system: Rattus norvegicus; test: Tested for the dose needed to decrease mean arterial blood pressure (MABP) 50 mmHg in male rats, iv; type: functional
Method in brief: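 Spontaneously hypertensive rats, arterial and venous catheters tunneled subcutaneously and exteriorized at the neck, studied at least 16 h after surgery while held in restraining cages. Compound dissolved in saline or 10-25% ethanol in saline, given as a rapid iv bolus at 1 mL/kg followed by a flush. Pressure read at 1-min intervals for 15 min after dosing. Maximum MABP change per rat, averaged per dose. Least-squares regression, solved for a −50 mmHg response.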

[5] = species on record: Oryctolagus cuniculus; test: Tested for maximum aggregation units at specified molar concentration; g= No response; type: functional; method in brief: as §1
[6] = species on record: Rattus norvegicus; test: Tested for the molar concentration required to cause 50% of maximum aggregation; type: functional, organism-based; method in brief: as §1

SMILES | EC50 [2] [nM] | EC50 [6] [nM] | Ratio [1] | Max platelet response [3] | Dose [4] [µg/kg] | Max platelet response [5]
CCCCCCCCCCCCCCCCCCOCC(COP(=O)([O-])OCC[N+](C)(C)C)OC(C)=O (configuration not stated) | 16 | – | 1.98 | 79 | 3.17 | –
CCCCCCCCCCCCCCc1ccc(OCC(COP(=O)([O-])OCC[N+](C)(C)C)OC(C)=O)cc1 (configuration not stated) | 53 | – | 2.37 | 80 | 12.56 | –
CCCCCCCCCCCCCCCCCC(COP(=O)([O-])OCC[N+](C)(C)C)OC(C)=O (configuration not stated) | – | 3100 | 1.15 | 31 | 357.3 | –
CCCCCCCCCCCCCCCCOCC(COP(=O)([O-])OCC[N+](C)(C)C)OC(C)=O (configuration not stated) [PLATELET ACTIVATING FACTOR] | 22.2 | – | 0.56 | 71 | 1.25 | –

Second part, led by results:

EC50 [2] [nM] | EC50 [6] [nM] | SMILES | Ratio [1] | Max platelet response [3] | Dose [4] [µg/kg] | Max platelet response [5]
> 10000 | – | CCCCCCCCCCCCCCCCc1ccccc1OCC(COP(=O)([O-])OCC[N+](C)(C)C)OC(C)=O (configuration not stated) | – | – | – | No response
44 | – | CCCCCCCCCCCCCCc1cccc(OCC(COP(=O)([O-])OCC[N+](C)(C)C)OC(C)=O)c1 (configuration not stated) | 0.1 | 70 | 0.43 | –
